Experiments:
[1] = test system: Klebsiella pneumoniae; experiment: Inhibition of Klebsiella pneumoniae metallo-beta-lactamase IMP-1 expressed in Escherichia coli BL21(DE3) using CENTA as substrate at 10 uM by spectrophotometric analysis
Summary of the method: (§1)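 Single-point screen with inhibitor at 10 µM against IMP-1 lacking the 21-residue signal peptide (2 nM final). Buffer was 50 mM HEPES pH 7.0 with 0.1 M NaCl, 100 µM ZnCl2 and BSA at 20 µg/mL. Substrate was CENTA at 70 µM. CENTA hydrolysis was followed by 4-nitrophenolate absorbance at 405 nm and reported as percent inhibition.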

[2] = target: Beta-lactamase (Pseudomonas aeruginosa) (UniProt Q79MP6); experiment: Inhibition of Pseudomonas aeruginosa metallo-beta-lactamase IMP-1 expressed in Escherichia coli BL21(DE3) using CENTA as substrate at 10 uM by spectrophotometric analysis; summary of the method: as §1
Beta-lactamase (Pseudomonas aeruginosa), sequence (Q79MP6 19-246 limits assumed): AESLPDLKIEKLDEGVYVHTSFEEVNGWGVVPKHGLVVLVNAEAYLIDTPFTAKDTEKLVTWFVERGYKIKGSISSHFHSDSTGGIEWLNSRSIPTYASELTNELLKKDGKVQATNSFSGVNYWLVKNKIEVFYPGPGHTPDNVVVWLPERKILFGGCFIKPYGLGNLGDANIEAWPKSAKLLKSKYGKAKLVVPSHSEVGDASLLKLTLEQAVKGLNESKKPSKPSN

[3] = test system: Klebsiella pneumoniae; experiment: Competitive inhibition of Klebsiella pneumoniae metallo-beta-lactamase IMP-1 expressed in Escherichia coli BL21(DE3) using CENTA as substrate by spectrophotometric analysis
Summary of the method: (§2)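 IMP-1 lacking the first 21 signal-peptide residues, recombinantly expressed and purified, at 2 nM final. Buffer was 50 mM HEPES, 0.1 M NaCl, 100 µM ZnCl2, pH 7.0, with BSA at 20 µg/mL final. CENTA was varied from 5 to 70 µM final at three inhibitor concentrations. 4-Nitrophenolate release was read at 405 nm on a plate reader, and data were fitted by non-linear regression.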

[4] = test system: Klebsiella pneumoniae; experiment: Uncompetitive inhibition of Klebsiella pneumoniae metallo-beta-lactamase IMP-1 expressed in Escherichia coli BL21(DE3) using CENTA as substrate by spectrophotometric analysis; summary of the method: as §2
[5] = target: Beta-lactamase (Pseudomonas aeruginosa) (UniProt Q79MP6); experiment: Competitive inhibition of Pseudomonas aeruginosa metallo-beta-lactamase IMP-1 expressed in Escherichia coli BL21(DE3) using CENTA as substrate by spectrophotometric analysis; summary of the method: as §2
[6] = target: Beta-lactamase (Pseudomonas aeruginosa) (UniProt Q79MP6); experiment: Uncompetitive inhibition of Pseudomonas aeruginosa metallo-beta-lactamase IMP-1 expressed in Escherichia coli BL21(DE3) using CENTA as substrate by spectrophotometric analysis; summary of the method: as §2

inhibition [1] [%] | inhibition [2] [%] | Kic [3] [µM] | Kiuc [4] [µM] | Kic [5] [µM] | Kiuc [6] [µM] | Compound
4 | 4 | – | – | – | – | Cc1ccc(-n2c(-c3ccccc3)c(-c3ccccc3)c3c2ncn2cnnc32)cc1
0 | 0 | – | – | – | – | Cc1ccc(-n2cc(-c3ccccc3)c3c(O)ncnc32)cc1
15 | 15 | 12 | 182 | 12 | 182 | COc1ccc(-n2c(-c3ccccc3)c(-c3ccccc3)c3c(Cl)ncnc32)cc1
7 | 7 | – | – | – | – | Cc1ccc(-n2c(-c3ccccc3)c(-c3ccccc3)c3c2ncn2c(C)nnc32)cc1
13 | 13 | 18 | – | 18 | – | Cc1ccc(-n2c(-c3ccccc3)c(-c3ccccc3)c3c(N/N=C/c4ccccc4)ncnc32)cc1
0 | 0 | – | – | – | – | COc1ccc(-n2cc(-c3ccccc3)c(C#N)c2N)cc1
10 | 10 | 19 | 112 | 19 | 112 | Cc1ccc(-n2c(-c3ccccc3)c(-c3ccccc3)c3c(Cl)ncnc32)cc1
9 | 9 | 33 | 106 | 33 | 106 | Cc1ccc(-n2cc(-c3ccccc3)c3c(Cl)ncnc32)cc1
0 | 0 | – | – | – | – | Cc1ccc(-n2cc(-c3ccccc3)c(C#N)c2N)cc1
17 | 17 | 29 | 225 | 29 | 225 | COc1ccc(-n2c3c(c(-c4ccccc4)c2-c2ccccc2)C(=C(C#N)C#N)NC=N3)cc1
14 | 14 | 15 | – | 15 | – | Cc1ccc(-n2c(-c3ccccc3)c(-c3ccccc3)c3c2ncn2c(=S)[nH]nc32)cc1

Reference: ChEMBL document CHEMBL1909495, “Synthesis and kinetic testing of new inhibitors for a metallo-β-lactamase from Klebsiella pneumonia and Pseudomonas aeruginosa” (Eur J Med Chem, 2011)
